# Results: ChEMBL document CHEMBL5724801, “EUbOPEN Chemogenomics Library - Multiplex” (2024)
# Where “and” joins values, the source holds several entries; their conditions need not be identical. Identical values can stand only once.
# Tested on: U2OS
# Assay: Multiplex assay against U2OS
# Assay type: toxicity, cell-based
# Settings: human
# Method in brief: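 Per cents of healthy-nucleus cells form the tubulin, mitochondrial-mass and membrane-permeability phenotype values. Live cells were stained at seeding with Hoechst33342, BioTracker Green Microtubule Cytoskeleton Dye, MitoTracker Red and Annexin V Alexa Fluor 680. After compound addition they were imaged on a CQ1 microscope at 37°C and 5% CO2, and CellPathfinder machine-learning gating split them into Hoechst high-intensity objects or normal cells, normal cells into healthy, pyknosed or fragmented nuclei, and pyknosed cells into mitotic or apoptotic.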
# [1] = 12 h, 1 µM, compound concentration 1 uM
# [2] = 12 h, 10 µM, compound concentration 10 uM
# [3] = 24 h, 1 µM, compound concentration 1 uM
# [4] = 24 h, 10 µM, compound concentration 10 uM
# [5] = 48 h, 1 µM, compound concentration 1 uM
# [6] = 48 h, 10 µM, compound concentration 10 uM
smiles,measurement,setting,value
COc1c(Nc2ccc(S(C)(=O)=O)nc2C)ncnc1OC1CCN(C(=O)OC(C)C)CC1 [ADP-597],Population Apoptotic (%),[1],82% and 75%
same,Population Fragmented Nuclei (%),[1],23% and 13%
same,Population Healthy Nuclei (%),[1],68% and 78%
same,Population Hoechst High Intensity Objects (%),[1],2% and 3%
same,Population Membrane Permeable-Phenotype (%),[1],7% and 11%
same,Population Mitochondria Different-Phenotype (%),[1],1%
same,Population Mitotic Cells (%),[1],17% and 25%
same,Population Normal (%),[1],97% and 96%
same,Population Pyknosed Nuclei (%),[1],8%
same,Population Tubulin-Different-Phenotype (%),[1],5% and 2%
same,Total Cell Count,[1],208 and 95
same,Population Apoptotic (%),[2],93% and 85%
same,Population Fragmented Nuclei (%),[2],27% and 10%
same,Population Healthy Nuclei (%),[2],60% and 77%
same,Population Hoechst High Intensity Objects (%),[2],8% and 4%
same,Population Membrane Permeable-Phenotype (%),[2],7%
same,Population Mitochondria Different-Phenotype (%),[2],2% and 3%
same,Population Mitotic Cells (%),[2],6% and 14%
same,Population Normal (%),[2],91% and 95%
same,Population Pyknosed Nuclei (%),[2],11%
same,Population Tubulin-Different-Phenotype (%),[2],4% and 1%
same,Total Cell Count,[2],266 and 128
same,Population Apoptotic (%),[3],88% and 80%
same,Population Fragmented Nuclei (%),[3],24% and 12%
same,Population Healthy Nuclei (%),[3],67% and 79%
same,Population Hoechst High Intensity Objects (%),[3],3%
same,Population Membrane Permeable-Phenotype (%),[3],7% and 8%
same,Population Mitochondria Different-Phenotype (%),[3],3%
same,Population Mitotic Cells (%),[3],11% and 20%
same,Population Normal (%),[3],96%
same,Population Pyknosed Nuclei (%),[3],7% and 8%
same,Population Tubulin-Different-Phenotype (%),[3],3% and 5%
same,Total Cell Count,[3],239 and 129
same,Population Apoptotic (%),[4],88% and 83%
same,Population Fragmented Nuclei (%),[4],30% and 11%
same,Population Healthy Nuclei (%),[4],61% and 80%
same,Population Hoechst High Intensity Objects (%),[4],6% and 5%
same,Population Membrane Permeable-Phenotype (%),[4],8% and 6%
same,Population Mitochondria Different-Phenotype (%),[4],2% and 4%
same,Population Mitotic Cells (%),[4],12% and 16%
same,Population Normal (%),[4],93% and 94%
same,Population Pyknosed Nuclei (%),[4],8%
same,Population Tubulin-Different-Phenotype (%),[4],4% and 1%
same,Total Cell Count,[4],305 and 155
same,Population Apoptotic (%),[5],80% and 81%
same,Population Fragmented Nuclei (%),[5],19% and 20%
same,Population Healthy Nuclei (%),[5],72% and 67%
same,Population Hoechst High Intensity Objects (%),[5],2%
same,Population Membrane Permeable-Phenotype (%),[5],6% and 5%
same,Population Mitochondria Different-Phenotype (%),[5],5% and 4%
same,Population Mitotic Cells (%),[5],19% and 18%
same,Population Normal (%),[5],97%
same,Population Pyknosed Nuclei (%),[5],7% and 12%
same,Population Tubulin-Different-Phenotype (%),[5],2%
same,Total Cell Count,[5],339 and 185
same,Population Apoptotic (%),[6],79% and 92%
same,Population Fragmented Nuclei (%),[6],24% and 10%
same,Population Healthy Nuclei (%),[6],62% and 77%
same,Population Hoechst High Intensity Objects (%),[6],6% and 3%
same,Population Membrane Permeable-Phenotype (%),[6],6% and 4%
same,Population Mitochondria Different-Phenotype (%),[6],4% and 0%
same,Population Mitotic Cells (%),[6],20% and 8%
same,Population Normal (%),[6],93% and 96%
same,Population Pyknosed Nuclei (%),[6],13% and 11%
same,Population Tubulin-Different-Phenotype (%),[6],2%
same,Total Cell Count,[6],356 and 223
COc1cc(Nc2ncc3c(n2)-c2ccc(Cl)cc2C(c2c(F)cccc2OC)=NC3)ccc1C(=O)O [ALISERTIB],Population Apoptotic (%),[1],63% and 71%
same,Population Fragmented Nuclei (%),[1],23% and 35%
same,Population Healthy Nuclei (%),[1],65% and 55%
same,Population Hoechst High Intensity Objects (%),[1],1% and 4%
same,Population Membrane Permeable-Phenotype (%),[1],4% and 8%
same,Population Mitochondria Different-Phenotype (%),[1],3% and 4%
same,Population Mitotic Cells (%),[1],36% and 28%
same,Population Normal (%),[1],98% and 95%
same,Population Pyknosed Nuclei (%),[1],10% and 8%
same,Population Tubulin-Different-Phenotype (%),[1],3% and 11%
same,Population Apoptotic (%),[2],79% and 71%
same,Population Fragmented Nuclei (%),[2],31% and 12%
same,Population Healthy Nuclei (%),[2],57% and 82%
same,Population Hoechst High Intensity Objects (%),[2],3% and 2%
same,Population Membrane Permeable-Phenotype (%),[2],11% and 5%
same,Population Mitochondria Different-Phenotype (%),[2],5% and 1%
same,Population Mitotic Cells (%),[2],20% and 28%
same,Population Normal (%),[2],96% and 97%
same,Population Pyknosed Nuclei (%),[2],11% and 5%
same,Population Tubulin-Different-Phenotype (%),[2],4% and 0%
same,Population Apoptotic (%),[3],78% and 75%
same,Population Fragmented Nuclei (%),[3],26% and 20%
same,Population Healthy Nuclei (%),[3],64% and 63%
same,Population Hoechst High Intensity Objects (%),[3],1% and 2%
same,Population Membrane Permeable-Phenotype (%),[3],9% and 6%
same,Population Mitochondria Different-Phenotype (%),[3],4% and 2%
same,Population Mitotic Cells (%),[3],21% and 25%
same,Population Normal (%),[3],98% and 97%
same,Population Pyknosed Nuclei (%),[3],8% and 15%
same,Population Tubulin-Different-Phenotype (%),[3],5% and 2%
same,Population Apoptotic (%),[4],84% and 90%
same,Population Fragmented Nuclei (%),[4],30% and 12%
same,Population Healthy Nuclei (%),[4],55% and 77%
same,Population Hoechst High Intensity Objects (%),[4],4%
same,Population Membrane Permeable-Phenotype (%),[4],13% and 9%
same,Population Mitochondria Different-Phenotype (%),[4],5% and 4%
same,Population Mitotic Cells (%),[4],15% and 9%
same,Population Normal (%),[4],95%
same,Population Pyknosed Nuclei (%),[4],13% and 9%
same,Population Tubulin-Different-Phenotype (%),[4],4% and 5%
same,Population Apoptotic (%),[5],85% and 78%
same,Population Fragmented Nuclei (%),[5],28% and 29%
same,Population Healthy Nuclei (%),[5],59% and 53%
same,Population Hoechst High Intensity Objects (%),[5],3%
same,Population Membrane Permeable-Phenotype (%),[5],6% and 11%
same,Population Mitochondria Different-Phenotype (%),[5],5% and 6%
same,Population Mitotic Cells (%),[5],14% and 21%
same,Population Normal (%),[5],96%
same,Population Pyknosed Nuclei (%),[5],12% and 17%
same,Population Tubulin-Different-Phenotype (%),[5],3% and 4%
same,Population Apoptotic (%),[6],88%
same,Population Fragmented Nuclei (%),[6],34% and 16%
same,Population Healthy Nuclei (%),[6],44% and 70%
same,Population Hoechst High Intensity Objects (%),[6],9% and 5%
same,Population Membrane Permeable-Phenotype (%),[6],16% and 7%
same,Population Mitochondria Different-Phenotype (%),[6],9% and 3%
same,Population Mitotic Cells (%),[6],11%
same,Population Normal (%),[6],90% and 94%
same,Population Pyknosed Nuclei (%),[6],21% and 13%
same,Population Tubulin-Different-Phenotype (%),[6],9% and 2%
